# Experimental data from ChEMBL document CHEMBL1145477, “Activity of T-1106 in a hamster model of yellow Fever virus infection” (Antimicrob Agents Chemother, 2007).
# Key:
# Format in all cases: functional
# Yellow fever virus [1] = assay: Antiviral activity against YFV Jimenez infected in Syrian golden hamster liver treated 4 hrs before viral challenge assessed as mean day to death at 50 mg/kg/day, ip bid for 8 days; conditions: route intraperitoneal
# Yellow fever virus [2] = assay: Antiviral activity against YFV Jimenez infected in Syrian golden hamster assessed as weight change at 50 mg/kg, po bid for 7 days
# Yellow fever virus [3] = assay: Antiviral activity against YFV Jimenez infected in Syrian golden hamster assessed as mean day to death after 21 days post-infection at 50 mg/kg, ip bid for 7 days; conditions: route intraperitoneal
# Yellow fever virus [4] = assay: Antiviral activity against YFV Jimenez infected in Syrian golden hamster assessed as serum alanine aminotransferase at 50 mg/kg, ip bid for 7 days; conditions: route intraperitoneal
# Summary of the method: (§1)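 YFV (Jimenez)-infected female hamsters were treated b.i.d. i.p. or p.o. Serum was drawn by ocular sinus at 6 dpi. ALT was read with a colorimetric kit adapted to microplates: substrate plus serum for 30 min at 37°C, then colour reagent and developer, absorbance at 505 nm. Values are IU/liter against saline controls.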
# Yellow fever virus [5] = assay: Antiviral activity against YFV Jimenez infected in Syrian golden hamster liver treated 4 hrs before viral challenge assessed as alanine aminotransferase at 50 mg/kg/day, ip bid for 8 days; conditions: route intraperitoneal; summary of the method: as §1
structure (smiles),measurement,setting,value
NC(=O)c1ncn([C@@H]2O[C@H](CO)[C@@H](O)[C@H]2O)n1 [RIBAVIRIN],Activity,Yellow fever virus [1],6 days
same,Activity,Yellow fever virus [2],1.3 g
same,Activity,Yellow fever virus [3],6 days
same,Activity,Yellow fever virus [4],120 IU/L
same,Activity,Yellow fever virus [5],120 IU/L
